Results collected from several papers.
Lines come from different studies, so protocols differ.
Target: Mitogen-activated protein kinase 6 (MAPK6, Homo sapiens, UniProt Q16659)

Structure (SMILES) | test | setting | remaining binding [%]
C[C@@H]1CCN(c2nccc(-c3cnn4ncccc34)n2)C1 | binding | 1 µM | 100
O=C(NCCCN1CCOCC1)c1ccc(Nc2ncc(Cl)c(-c3ccc(Cl)s3)n2)cc1 | binding, competition with immobilised ligand | 1 µM | 0.05
CN(CCCC(F)(F)F)c1nccc(-c2cnn3ncccc23)n1 | binding | 1 µM | 90
C[C@@H](c1cccc(C#N)c1)n1cc(Cl)cc(C(N)=O)c1=N | cell-free assay, competition with immobilised ligand | 1 µM | 100
N[C@H]1CCN(c2nccc(-c3cnn4ncccc34)n2)C1 | binding | 1 µM | 98
Cc1nc(C2CCN(C(=O)c3ccc(OC(F)(F)F)cc3N)CC2)c2ncc(N3CCN(C)CC3)cc2n1 | cell-free assay, competition with immobilised ligand | 1 µM | 100
F[C@@H]1CCN(c2nccc(-c3cnn4ncccc34)n2)C1 | binding | 1 µM | 74
O=C(c1ccc(Nc2nccc(-c3cc4ccccc4s3)n2)cc1)N1CCC(N2CCCC2)CC1 | binding, competition with immobilised ligand | 1 µM | 11
CCN1CCN(Cc2ccc(C(=O)Nc3ccc(C)c(Oc4ccc5c(c4)CC(=O)N5)c3)cc2C(F)(F)F)CC1 | binding, competition with immobilised ligand | 1 µM | 100
CC(C)CC(=O)N1CCc2nc(-c3ccc(Br)cc3)nc(N(C)Cc3ccccc3)c2C1 | cell-free assay, competition with immobilised ligand | 0.1 µM | 100
FC(F)(F)Oc1cccc(-c2cnc3ccc(-c4ccncc4)nn23)c1 | cell-free assay, competition with immobilised ligand | 5 µM | 91
Cn1nc(C(=O)NCc2ccc(C(=O)O)cc2)cc1-c1ccc2[nH]ccc2c1 | cell-free assay, competition with immobilised ligand | 0.1 µM | 100
O=C(Nc1c[nH]nc1C(=O)NC1CCNCC1)c1cc(F)cc(F)c1 | binding, competition with immobilised ligand | 1 µM | 89
O=C(NCCCN1CCOCC1)c1ccc(Nc2nccc(-c3cc4ccccc4s3)n2)cc1 | binding, competition with immobilised ligand | 1 µM | 48
c1cnn2ncc(-c3ccnc(N4CCC45COC5)n3)c2c1 | binding | 1 µM | 92
C[C@@H](c1ccc(-n2cnc3c(N)ncnc32)cc1)N1CCc2nn(C)c(Cc3ccccc3)c2C1=O | binding, competition with immobilised ligand | 0.1 µM | 93
CCCOc1ccc([C@H]2[C@H](C(=O)O)[C@@H](c3ccc4c(c3)OCO4)CN2CC(=O)Nc2c(CC)cccc2CC)cc1 | cell-free assay, competition with immobilised ligand | 1 µM | 92
Cc1cnn2ncc(-c3ccnc(N(C)C)n3)c2c1 | binding | 1 µM | 98
C[C@@]1(Cc2ccc(C#N)cc2)C(=O)N(c2cc(Cl)cc(Cl)c2)c2ncc(C(=O)NC3(c4nc(C5CCC5)no4)CC3)n21 | cell-free assay, competition with immobilised ligand | 1 µM | 100
C=CC(=O)N1CCC(C(=O)NCC(=O)N2CCN(c3nc(-c4cnc(N)nc4C(F)F)nc(N4CCOCC4)n3)CC2)CC1 | binding, competition with immobilised ligand | 1 µM | 96
CCCCN(CCCC)C(=O)CN1C[C@H](c2cc(OC)c3c(c2)OCO3)[C@@H](C(=O)O)[C@@H]1CC(C)(C)CCC | cell-free assay, competition with immobilised ligand | 1 µM | 100
CNC(=O)[C@@H]1CC[C@@H](n2c(-c3ccc4cnccc4c3)nc3ccc(C(=O)NCc4cccc(C(N)=O)c4)cc32)C1 | binding, competition with immobilised ligand | 1 µM | 100
